# Measurements: ChEMBL document CHEMBL1933023, “Novel immunomodulators based on an oxazolin-2-one-4-carboxamide scaffold” (Bioorg Med Chem Lett, 2012)
# Columns and labels:
# [1] = molecular target: T1, Sphingosine 1-phosphate receptor 1 (Homo sapiens, UniProt P21453); test: Agonist activity at EGFP-tagged S1P1 receptor expressed in human […] cells assessed as receptor internalization in endosomes after 60 mins; assay type: functional, cell-based
# Method in brief: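 S1P1 Redistribution assay measuring agonist activity; EC50 values reported in μM.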
# [2] = molecular target: T2, Sphingosine 1-phosphate receptor 4 (Homo sapiens, UniProt O95977); test: Agonist activity at human S1P4 expressed in CHO cells after 60 mins by [35S]GTPgammaS binding assay; assay type: functional, cell-based
# T2 sequence (O95977 whole entry): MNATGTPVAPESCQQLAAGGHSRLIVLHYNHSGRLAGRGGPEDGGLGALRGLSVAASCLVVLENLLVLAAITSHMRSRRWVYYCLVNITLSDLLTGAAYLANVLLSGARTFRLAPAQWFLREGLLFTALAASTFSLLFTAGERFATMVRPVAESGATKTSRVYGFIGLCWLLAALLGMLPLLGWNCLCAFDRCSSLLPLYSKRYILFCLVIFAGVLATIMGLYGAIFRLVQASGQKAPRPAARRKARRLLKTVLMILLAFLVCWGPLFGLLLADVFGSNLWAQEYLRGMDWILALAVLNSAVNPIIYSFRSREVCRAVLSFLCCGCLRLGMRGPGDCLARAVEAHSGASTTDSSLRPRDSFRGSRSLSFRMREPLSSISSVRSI
# [3] = test system: Mus musculus; test: Immunosuppressant activity in Balb/C mouse assessed as decrease in circulating CD3+ T cells at 1 mg/kg, po measured after 30 mins by flow cytometric analysis; assay type: functional, T-cell; set-up: scale not given: the % may be the effect or the level left
# Method in brief: (§1)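 Oral dosing of BALB/C mice at 0.1, 0.3, 1, 3 or 10 mg/kg. Peripheral blood CD3+ T cells were counted, and the result is expressed as percent decrease of CD3+ cells.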
# [4] = test system: Mus musculus; test: Immunosuppressant activity in Balb/C mouse assessed as decrease in circulating CD3+ T cells at 3 mg/kg, po measured after 30 mins by flow cytometric analysis; assay type: functional, T-cell; set-up: scale not given: the % may be the effect or the level left; method in brief: as §1
# [5] = test system: Mus musculus; test: Immunosuppressant activity in Balb/C mouse assessed as decrease in circulating CD3+ T cells at 10 mg/kg, po measured after 30 mins by flow cytometric analysis; assay type: functional, T-cell; set-up: scale not given: the % may be the effect or the level left; method in brief: as §1
# [6] = Cytotoxicity against HLF cells; assay type: cell-based; details: human, read-out: TC50 (the source's name)
# Method in brief: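 Cytotoxicity was determined by the MTT method in HLF cells; TC50 values reported in μM.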
# [7] = test system: Mus musculus; test: Immunosuppressant activity in Balb/C mouse assessed as decrease in circulating CD3+ T cells at 0.1 mg/kg, po measured after 30 mins by flow cytometric analysis; assay type: functional, T-cell; set-up: scale not given: the % may be the effect or the level left; method in brief: as §1
# [8] = test system: Mus musculus; test: Immunosuppressant activity in Balb/C mouse assessed as decrease in circulating CD3+ T cells at 0.3 mg/kg, po measured after 30 mins by flow cytometric analysis; assay type: functional, T-cell; set-up: scale not given: the % may be the effect or the level left; method in brief: as §1
# [9] = molecular target: T1, Sphingosine 1-phosphate receptor 1; details: UOS2, 3 uM
# [10] = molecular target: T1, Sphingosine 1-phosphate receptor 1; details: UOS2, 10 uM
# [11] = test system: Mus musculus; test: Immunosuppressant activity in po dosed Balb/C mouse assessed as decrease in circulating CD3+ T cells measured after 30 mins by flow cytometric analysis; assay type: functional, organism-based; details: T-cell; method in brief: as §1
# [12] = test system: S1P1 receptor; test: Therapeutic index, ratio of TC50 for HLF cells to EC50 for S1P1 receptor; assay type: cell-based; details: human, read-out: TI
# [13] = Ratio of TC50 for compound to FTY720 for HLF cells; assay type: ADME, cell-based; details: human
# T1 sequence (P21453 whole entry): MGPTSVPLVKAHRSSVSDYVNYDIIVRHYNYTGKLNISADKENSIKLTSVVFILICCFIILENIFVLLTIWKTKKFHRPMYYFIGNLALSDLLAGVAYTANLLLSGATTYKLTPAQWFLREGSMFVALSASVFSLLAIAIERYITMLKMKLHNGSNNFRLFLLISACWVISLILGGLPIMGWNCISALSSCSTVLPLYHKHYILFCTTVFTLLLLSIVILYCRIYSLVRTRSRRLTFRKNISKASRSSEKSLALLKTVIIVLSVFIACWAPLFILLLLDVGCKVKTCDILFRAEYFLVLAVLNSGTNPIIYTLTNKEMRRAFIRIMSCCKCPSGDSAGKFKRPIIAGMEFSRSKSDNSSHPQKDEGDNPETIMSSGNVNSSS
SMILES,EC50 ([1]; read-out: EC50) [nM],CC50 [6] [µM],selectivity ratio [12],selectivity ratio [13],other results
NC(=O)C1(CCc2ccc(OCc3ccccc3Cl)cc2)COC(=O)N1 (stereo unspecified),> 100000,,,,
CCCCCCCCc1ccc(CC[C@](N)(CO)COP(=O)(O)O)cc1 [FTY720-P],,,,,IC50 [2]: 2.2 nM
Cc1ccccc1COc1ccc(CCC2(C(N)=O)COC(=O)N2)cc1 (stereo unspecified),,,,,EC50 ([1]; uos2): Not Active
CCCCCCCCc1ccc(CCC(N)(CO)CO)cc1.Cl [FINGOLIMOD HYDROCHLORIDE],,3.15,,,Activity [3]: 79%; Activity [4]: 80.7%; Activity [5]: 86.6%; Activity [7]: 9.7%; Activity [8]: 47.2%; Emax [9]: 37%; Emax [10]: 54%
CCCCCCCCOc1ccc(CCC2(C(N)=O)COC(=O)N2)cc1 (stereo unspecified),2840,121,42.6,,Activity [3]: 20%; Activity [4]: 53%; Activity [5]: 84.3%; Activity [11]: Dose-dependent effect; Activity [8]: 1.7%
CC(C)(C)c1ccc(COc2ccc(CCC3(C(N)=O)COC(=O)N3)cc2)cc1 (stereo unspecified),2720,25.4,9.35,8,
NC(=O)C1(CCc2ccc(OCCCc3ccccc3)cc2)COC(=O)N1 (stereo unspecified),3630,26.4,7.28,8,
NC(=O)C1(CCc2ccc(OCc3ccc(Cl)cc3)cc2)COC(=O)N1 (stereo unspecified),1100,27.9,25.4,8,
